Source: ChEMBL document CHEMBL4619773, “Chemoreactive-Inspired Discovery of Influenza A Virus Dual Inhibitor to Block Hemagglutinin-Mediated Adsorption and Membrane Fusion” (J Med Chem, 2020)
Activity calls are given as the source filed them. No cut-off for these calls is given here.

Columns and labels:
[1] = Tmax in rat at 3.5 mg/kg , po administered as single dose; assay type: ADME, organism-based; settings: in vivo
Summary of the method: (§1)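 Male Kunming mice (20–25 g) and male SD rats (180–220 g) were fasted 12 h before dosing. Compound was suspended in 0.5% CMC-Na and given by gavage (5 mg/kg mice, 3.5 mg/kg rats), or dissolved in PEG400 and given iv via tail vein (0.5 mg/kg mice, 0.35 mg/kg rats). Plasma was sampled from 5 min to 24 h and analysed by LC-MS/MS (n=3). F = AUCoral/AUCiv.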

[2] = Toxicity in Kunming mouse assessed as effect on creatinine level at 5 to 10 mg/kg/day, po for 7 days; assay type: organism-based; settings: in vivo, 168 h
Summary of the method: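 Male Kunming mice (20–25 g) received compound orally at 5 or 10 mg/kg/day, suspended in 0.5% sodium carboxymethyl cellulose, once daily for 7 days; controls received vehicle. Serum was collected under isoflurane 24 h after the last dose. AST, ALT, CR, BUN, LDH, CK and CK-MB were measured with commercial kits.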

Influenza A virus [3] = test: Antiviral activity against Influenza A virus (A/California/04/2009(H1N1)) infected in MDCK cells by HA assay; assay type: functional, organism-based
Summary of the method: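 MDCK cells were infected at high moi (≈3.0 PFU/cell). Virus-containing supernatants were serially diluted 2-fold and mixed with an equal volume of 1% chicken red blood cells. After 60 min at 4 °C, wells were scored for button sedimentation versus opaque agglutination to give titers.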

[4] = AUC (0 to t) in mouse at 0.5 mg/kg, iv administered as single dose; assay type: ADME, organism-based; settings: in vivo
Summary of the method: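 Male Kunming mice (20-25 g) and male Sprague Dawley rats (180-220 g) were fasted 12 h before dosing. Oral dosing was by gavage as a suspension in 0.5% sodium carboxymethyl cellulose; iv dosing was via tail vein in PEG400. Serial plasma samples were taken to 24 h, protein-precipitated with acetonitrile plus N-CH3 internal standard, and quantified by LC-MS/MS (n=3). Bioavailability = AUCoral/AUCiv.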

[5] = target: Hemagglutinin (Influenza A virus (A/Puerto Rico/8/1934(H1N1))) (UniProt P03452); test: Inhibition of Hemagglutinin in Influenza A virus (A/Puerto Rico/8/1934(H1N1))/H1N1 pseudovirus infected in 293FT cells assessed as reduction in virus infection at 50 ug/ml pre-treated with virus before infection and measured after 48 hrs by inverted fluorescence microscopy; assay type: cell-based
Sequence of Hemagglutinin (Influenza A virus (A/Puerto Rico/8/1934(H1N1))) (P03452 whole entry): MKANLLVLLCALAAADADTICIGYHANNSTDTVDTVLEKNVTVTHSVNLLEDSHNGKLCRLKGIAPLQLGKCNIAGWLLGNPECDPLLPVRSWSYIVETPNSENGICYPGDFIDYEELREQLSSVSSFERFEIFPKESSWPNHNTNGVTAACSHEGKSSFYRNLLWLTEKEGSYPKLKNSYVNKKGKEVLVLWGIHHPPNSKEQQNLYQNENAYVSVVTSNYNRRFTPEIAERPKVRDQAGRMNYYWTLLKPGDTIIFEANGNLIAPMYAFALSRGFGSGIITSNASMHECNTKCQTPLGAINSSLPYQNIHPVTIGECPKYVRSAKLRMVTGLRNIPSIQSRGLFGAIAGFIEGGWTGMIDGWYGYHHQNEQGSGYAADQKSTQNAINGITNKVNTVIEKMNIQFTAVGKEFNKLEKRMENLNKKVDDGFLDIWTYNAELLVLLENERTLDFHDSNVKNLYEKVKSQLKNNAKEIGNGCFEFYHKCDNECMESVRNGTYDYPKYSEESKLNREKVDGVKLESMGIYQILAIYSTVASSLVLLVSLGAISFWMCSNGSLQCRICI
Summary of the method: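 PR8 pseudoviruses (IAV-GFP) carrying wild-type HA or a mutant HA (T30N/E233D/T359A or T359A) were made in 293FT cells by co-transfecting HA, NA, HIV backbone and GFP reporter plasmids, and supernatants were harvested at 48 h. Pseudovirus was pretreated with compound at 50 µg/ml for 1 h at 37 °C before infection. Infected GFP-positive cells were viewed by fluorescence microscopy 48 h p.i.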

Influenza A virus [6] = test: Antiviral activity against Influenza A virus (A/Puerto Rico/8/1934(H1N1)) infected in human A549 cells assessed as reduction in endocytosis and nuclear import of viral RNP by measuring green fluorescence of NP protein in both cytoplasm and nucleus at 25 ug/ml during early infection stage (0 to 2 hrs post infection) by indirect immunofluorescence assay; assay type: functional, organism-based
Summary of the method: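 PR8 virus was pretreated with or without 25 µg/ml compound for 1 h at 37 °C before infection. After adsorption, compound- or DMSO-containing medium was added. At 2 h p.i. cells were fixed (4% PFA), permeabilized (0.5% Triton X-100) and blocked (2% BSA). They were stained with anti-NP antibody, FITC secondary antibody and DAPI, then imaged by confocal microscopy.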

[7] = Cumulative drug excretion in rat urine at 3.5 mg/kg, po administered as single dose measured after 72 hrs; assay type: ADME, organism-based; settings: read-out: Drug excretion
Summary of the method: (§2)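 Single oral (gavage, 0.5% CMC-Na) or iv (tail vein, PEG400) dosing was given to male Kunming mice or Sprague Dawley rats held in metabolic cages. Urine and feces were collected at intervals to 72 h. Feces were dried, ground and homogenized in water (1:9 w/v). Samples were precipitated with acetonitrile containing internal standard and analysed by LC-MS/MS.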

[8] = Cumulative drug excretion in rat feces at 0.35mg/kg, iv administered as single dose measured after 72 hrs; assay type: ADME, organism-based; settings: faeces, read-out: Drug excretion; summary of the method: as §2
Influenza A virus [9] = test: Antiviral activity against Influenza A virus (A/Puerto Rico/8/1934(H1N1)) infected in Kunming mouse assessed as decrease in lung IL6 level at 20 to 40 ug/day dosed intranasally starting 4 hrs after viral challenge and continued for 4 days by ELISA; assay type: functional, organism-based
Summary of the method: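 Four-week-old female Kunming mice received PR8 intranasally (500 PFU/mouse in 40 µL PBS) and were then dosed once daily orally or intranasally. Lungs were collected on day 4, and TNF-α and IL-6 in lung tissue were measured by ELISA.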

Influenza A virus [10] = test: Antiviral activity against Influenza A virus (A/Puerto Rico/8/1934(H1N1)) infected in MDCK cells pre-incubated for 1 hr before assay and incubated for 3 days by crystal violet staining based plaque assay; assay type: functional, organism-based
Summary of the method: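 Confluent MDCK monolayers were exposed to 10-fold serial virus dilutions for 1 h at 37 °C, then washed. The overlay was DMEM with 1.5% agarose, 0.02% DEAE-dextran and 1 µg/ml TPCK-trypsin. After 3 days at 37 °C in 5% CO2, cells were fixed with 0.05% glutaraldehyde, stained with 1% crystal violet in 20% ethanol, and plaques were counted.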

Influenza A virus [11] = test: Antiviral activity against Influenza A virus (A/Puerto Rico/8/1934(H1N1)) infected in Kunming mouse assessed as mouse survival at 40 ug/day dosed intranasally starting 4 hrs after viral challenge and continued for 7 days and measured on day 14 by plaque assay; assay type: functional
Summary of the method: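 Groups of 10 female Kunming mice were infected intranasally with PR8 (1000 PFU/mouse) on day 0 and dosed once daily for seven days. Weight and clinical signs were recorded daily. Mice losing more than 25% of pre-infection weight were scored dead and euthanized; survivors were killed on day 14.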

[12] = Oral bioavailability in rat at 3.5 mg/kg administered as single dose; assay type: ADME, organism-based; settings: in vivo; summary of the method: as §1
[13] = Toxicity in Influenza A virus (A/Puerto Rico/8/1934(H1N1)) infected Kunming mouse assessed as induction of body weight loss at 5 to 10 mg/kg/day, po starting 4 hrs after viral challenge and continued for 7 days by plaque assay; assay type: organism-based; settings: in vivo
Influenza A virus [14] = test: Antiviral activity against Influenza A virus (A/Puerto Rico/8/1934(H1N1)) infected in MDCK cells assessed as inhibition of virus-induced cytopathic effect incubated for 48 hrs by crystal violet staining based assay; assay type: functional, organism-based
Summary of the method: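 MDCK cells were infected at MOI 0.1, the inoculum was removed, and compounds were added in triplicate. After 48 h the cells were fixed in 4% formaldehyde (20 min, RT) and stained with 0.1% crystal violet (30 min). Dye was solubilized in methanol and read at 570 nm.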

[15] = Cumulative drug excretion in mouse feces at 0.5 mg/kg, iv administered as single dose measured after 72 hrs; assay type: ADME, organism-based; settings: faeces, read-out: Drug excretion; summary of the method: as §2
Influenza A virus [16] = test: Antiviral activity against Influenza A virus (A/Puerto Rico/8/1934(H1N1)) infected in Kunming mouse assessed as decrease in pulmonary viral titers at 20 to 40 ug/day dosed intranasally starting 4 hrs after viral challenge and continued for 4 days by plaque assay; assay type: functional, organism-based
Summary of the method: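 Four-week-old female Kunming mice were infected intranasally with PR8 (500 PFU/mouse in 40 µL PBS), randomized, and dosed once daily orally or intranasally. On day 4 the mice were euthanized; lungs were removed, weighed, homogenized in PBS, and titrated by plaque assay.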

Q: With `CC(=O)c1cc(C)c(O)c(Cc2[nH]c3ccccc3c2Cc2c(O)c(C)cc(C(C)=O)c2O)c1O` as the compound, how does the Tmax [1] read?
A: The Tmax was 4.3 h.

Q: What about the Activity [2] of the same compound?
A: Its Activity is “Non-Toxic”.

Q: What about the Activity (Influenza A virus [3]) of the same compound?
A: The Activity was “Dose-dependent effect”.

Q: What about the AUC(0-t) [4] of the same compound?
A: The AUC(0-t) was 269 ng·h/mL.

Q: And the inhibition [5]?
A: Its inhibition is “Active”.

Q: What about the Activity (Influenza A virus [6]) of the same compound?
A: Its Activity is “Active”.

Q: And the dose excreted at 72 h [7]?
A: Its dose excreted at 72 h is 0.004%.

Q: And the dose excreted at 72 h [8]?
A: The dose excreted at 72 h was 7.2%.

Q: What about the Activity (Influenza A virus [9]) of the same compound?
A: The Activity was “Active”.

Q: What about the Activity (Influenza A virus [10]) of the same compound?
A: Its Activity is “Dose-dependent effect”.

Q: What about the Survival (Influenza A virus [11]) of the same compound?
A: Its Survival is 100%.

Q: And the bioavailability [12]?
A: Its bioavailability is 1.4%.

Q: And the Activity [13]?
A: Its Activity is “Non-Toxic”.

Q: And the IC50 (Influenza A virus [14])?
A: Its IC50 is 26.4 µM.

Q: And the dose excreted at 72 h [15]?
A: Its dose excreted at 72 h is 29.1%.

Q: What about the Activity (Influenza A virus [16]) of the same compound?
A: The Activity was “Active”.
